Columns and labels:
[1] = target: Sodium-dependent dopamine transporter (Rattus norvegicus, UniProt P23977); experiment: Inhibitory activity against dopamine transporter (DAT) labeled with [3H]WIN-35428 in rat brain striatal membrane.; assay type: cell membranes
[2] = target: Sodium-dependent serotonin transporter (Rattus norvegicus, UniProt P31652); experiment: Inhibitory activity against serotonin transporter (SERT) labeled with [3H]-citalopram in rat brain striatal membrane.; assay type: cell membranes
[3] = tested on: Monoamine transporters; serotonin & dopamine; experiment: Ratio between the IC50 values of SERT and DAT; assay type: protein assay
Method in brief: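 Selectivity ratio: SERT IC50 ([3H]citalopram) divided by DAT IC50 ([3H]WIN 35,428). Both IC50s come from binding in male Sprague–Dawley rat striatal membranes under identical conditions, each by nonlinear curve fitting of at least five concentrations, three independent experiments in triplicate.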

Chain of Sodium-dependent serotonin transporter (P31652 whole entry): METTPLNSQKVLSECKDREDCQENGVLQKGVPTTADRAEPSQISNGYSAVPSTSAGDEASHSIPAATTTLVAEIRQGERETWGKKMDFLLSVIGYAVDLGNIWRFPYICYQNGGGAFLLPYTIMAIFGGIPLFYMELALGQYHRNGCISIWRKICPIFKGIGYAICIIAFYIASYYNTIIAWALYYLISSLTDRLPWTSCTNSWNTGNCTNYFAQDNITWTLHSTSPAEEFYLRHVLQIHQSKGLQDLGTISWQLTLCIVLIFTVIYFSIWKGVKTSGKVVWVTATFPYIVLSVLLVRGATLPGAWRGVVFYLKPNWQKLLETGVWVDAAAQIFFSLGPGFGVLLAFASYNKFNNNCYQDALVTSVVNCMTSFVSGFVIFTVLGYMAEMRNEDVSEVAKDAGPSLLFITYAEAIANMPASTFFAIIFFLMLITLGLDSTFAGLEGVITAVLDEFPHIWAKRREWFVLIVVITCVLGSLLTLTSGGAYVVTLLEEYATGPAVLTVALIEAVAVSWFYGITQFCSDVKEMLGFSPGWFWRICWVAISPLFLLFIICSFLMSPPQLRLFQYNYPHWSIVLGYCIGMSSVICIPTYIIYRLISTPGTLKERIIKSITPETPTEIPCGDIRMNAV
Chain of Sodium-dependent dopamine transporter (P23977 whole entry): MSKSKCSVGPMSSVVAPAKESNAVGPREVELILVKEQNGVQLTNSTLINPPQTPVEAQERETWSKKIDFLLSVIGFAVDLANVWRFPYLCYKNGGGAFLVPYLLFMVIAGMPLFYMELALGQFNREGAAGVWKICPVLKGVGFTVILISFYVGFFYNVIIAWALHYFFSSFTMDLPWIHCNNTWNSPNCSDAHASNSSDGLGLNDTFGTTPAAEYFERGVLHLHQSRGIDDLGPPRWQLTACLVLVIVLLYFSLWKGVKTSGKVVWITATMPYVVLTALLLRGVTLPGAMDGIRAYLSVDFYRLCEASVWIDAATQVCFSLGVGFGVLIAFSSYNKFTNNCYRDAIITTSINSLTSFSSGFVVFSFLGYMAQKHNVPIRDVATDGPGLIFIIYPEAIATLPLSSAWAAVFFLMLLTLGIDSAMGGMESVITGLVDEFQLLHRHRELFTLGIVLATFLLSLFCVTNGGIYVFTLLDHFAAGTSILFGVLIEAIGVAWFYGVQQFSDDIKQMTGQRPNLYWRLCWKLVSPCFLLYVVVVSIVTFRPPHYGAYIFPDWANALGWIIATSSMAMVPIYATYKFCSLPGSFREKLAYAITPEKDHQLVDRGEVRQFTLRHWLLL

SMILES: Fc1ccc(C=CCN2CCC(CCOC(c3ccc(F)cc3)c3ccc(F)cc3)CC2)cc1
- IC50 [1]: 15.1 nM
- IC50 [2]: 75.8 nM
- Ratio [3]: 5

SMILES: Fc1ccc(CCCN2CCC(CCOC(c3ccccc3)c3ccccc3)CC2)cc1
- IC50 [1]: 6.6 nM
- IC50 [2]: 223 nM
- Ratio [3]: 33.8

SMILES: Fc1ccc(C(OCCC2CCN(CC=Cc3ccccc3)CC2)c2ccc(F)cc2)cc1
- IC50 [1]: 41.4 nM
- IC50 [2]: 271 nM
- Ratio [3]: 6.5

SMILES: Fc1ccc(C(OCCC2CCN(CCCc3ccccc3)CC2)c2cccs2)cc1 (configuration not stated)
- IC50 [1]: 11.7 nM
- IC50 [2]: 85.7 nM
- Ratio [3]: 7.3

SMILES: C(=Cc1ccccc1)CN1CCC(CCOC(c2ccccc2)c2ccccc2)CC1
- IC50 [1]: 10.1 nM
- IC50 [2]: 232 nM
- Ratio [3]: 22.9

SMILES: c1ccc(C(OCCC2CCN(CCCc3cccnc3)CC2)c2ccccc2)cc1
- IC50 [1]: 29.9 nM
- IC50 [2]: 194 nM
- Ratio [3]: 6.5

SMILES: c1ccc(CCCN2CCC(CCOC(c3ccccc3)c3cccs3)CC2)cc1 (configuration not stated)
- IC50 [1]: 6 nM
- IC50 [2]: 180 nM
- Ratio [3]: 30

SMILES: Fc1ccc(C=CCN2CCC(CCOC(c3ccccc3)c3ccccc3)CC2)cc1
- IC50 [1]: 10.8 nM
- IC50 [2]: 205 nM
- Ratio [3]: 19

SMILES: C(=Cc1cccs1)CN1CCC(CCOC(c2ccccc2)c2ccccc2)CC1
- IC50 [1]: 9.8 nM
- IC50 [2]: 291 nM
- Ratio [3]: 29.6

Reference: ChEMBL document CHEMBL1131564, “Potent and selective ligands for the dopamine transporter (DAT): structure-activity relationship studies of novel 4-[2-(diphenylmethoxy)ethyl]-1-(3-phenylpropyl)piperidine analogues” (J Med Chem, 1998)
